Calls of active or inactive are those of the source.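 How the source made its calls: active means a fitted dose response curve plus choline uptake above 120% of control at 33.3 µM; inactive means the rest.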
Biological target: High affinity choline transporter 1 (Homo sapiens) (UniProt Q9GZV3)
Assay: CHT activators enhancing choline uptake, dose response, orthogonal assay for CHT activator project, cell-based, 3H-choline uptake, radioactive, HEK293 CHT LV-AA (AID 651748)
Details: HEK293 hCHT LV-AA cells; series mostly up to 33.3 µM; choline uptake, % of control: at the top concentration
Procedure, shortened: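 System: HEK293 cells expressing human CHT trafficking mutant LV-AA; medium: HEPES-buffered HBSS, pH 7.4; probe or stimulus: 3H-choline, 50 nM total choline with 10% tritiated; times: 15 min compound pre-incubation then 15 min choline uptake, both 37 °C; measured by: tritium scintillation counting; control set: buffer 100%, HC-3 0%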

Chain of High affinity choline transporter 1 (Homo sapiens) (Q9GZV3 whole entry, looked up): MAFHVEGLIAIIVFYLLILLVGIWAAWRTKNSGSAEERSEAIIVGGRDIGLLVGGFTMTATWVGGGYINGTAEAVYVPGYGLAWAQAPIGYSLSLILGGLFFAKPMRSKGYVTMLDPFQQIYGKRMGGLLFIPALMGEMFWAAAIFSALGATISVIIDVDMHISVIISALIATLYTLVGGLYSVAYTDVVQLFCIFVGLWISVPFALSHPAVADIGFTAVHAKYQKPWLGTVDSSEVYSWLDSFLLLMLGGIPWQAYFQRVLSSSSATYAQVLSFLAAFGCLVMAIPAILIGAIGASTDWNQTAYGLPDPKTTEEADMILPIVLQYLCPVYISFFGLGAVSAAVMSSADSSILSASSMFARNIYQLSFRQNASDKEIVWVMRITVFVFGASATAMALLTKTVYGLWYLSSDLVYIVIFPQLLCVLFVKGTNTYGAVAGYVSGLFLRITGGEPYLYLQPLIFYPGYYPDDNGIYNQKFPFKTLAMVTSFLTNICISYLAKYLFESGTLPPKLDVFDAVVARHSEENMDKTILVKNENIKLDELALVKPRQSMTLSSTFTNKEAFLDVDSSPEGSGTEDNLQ

| SMILES | choline uptake, % of control |
| --- | --- |
| O=C1N(Cc2cccc(Cl)c2)C[C@@H]2C[C@@H](c3cccn3-c3ccccn3)N3CCC[C@@]123 | 60.9% (inactive) |
| Fc1ccc(NCc2nc3ccccc3n2CCOc2ccccc2)cc1 | 55.7% (inactive) |
| COc1ccc(NCc2nc3ccccc3n2CCOc2ccccc2)cc1 | 78.9% (inactive) |
| Clc1ccc(NCc2nc3ccccc3n2CCOc2ccccc2)cc1 | 47.9% (inactive) |
| Brc1ccc(NCc2nc3ccccc3n2CCOc2ccccc2)cc1 | 81% (inactive) |
| Cc1cccc(NCc2nc3ccccc3n2CCOc2ccccc2)c1 | 70.5% (inactive) |
| c1ccc(NCc2nc3ccccc3n2CCOc2ccccc2)cc1 | 67% (inactive) |
| Cc1ccccc1NCc1nc2ccccc2n1CCOc1ccccc1 | 54.1% (inactive) |
| CCOc1ccc(NCc2nc3ccccc3n2CCOc2ccccc2)cc1 | 64.9% (inactive) |
| O=C(c1cccc(C(F)(F)F)c1)C1CCCN(Cc2cccn2-c2ncccn2)C1 (centres undefined) | 52.6% (inactive) |
| COc1ccc(NCc2nc3ccccc3n2CCOc2ccccc2Cl)cc1 | 65.1% (inactive) |
| Cc1ccc(NCc2nc3ccccc3n2CCOc2ccccc2)cc1 | 58.6% (inactive) |
| CC(C)CN1CCN(Cc2cccn2-c2ccc(Cl)cn2)CC1CCO (centres undefined) | 57.3% (inactive) |
| COc1ccccc1NCc1nc2ccccc2n1CCOc1ccccc1 | 87.8% (inactive) |

Reference: PubChem BioAssay AID651748 (Johns Hopkins Ion Channel Center, 2012)
